pIC50: −log10 of the molar value.
Key:
L1210 [1] = test: Compound was tested for percent increase in life span against L1210 lymphoid leukemia; assay type: functional, Mus musculus
P388 = test: Compound was tested for mean survival time of treated mice in days / mean survival time of control mice x 100 against P388 lymphoid leukemia cells; Inactive; assay type: functional, Mus musculus
L1210 [2] = test: Compound was tested for the concentration required to inhibit the growth rate of the control L1210 cells by 50%; Value ranges from 2.60-4.71; assay type: functional; settings: Mus musculus, read-out: ID50 (the source's name)
L1210 [3] = test: Compound was tested for its inhibitory activity against L1210 lymphoid leukemia; assay type: functional, cell-based; settings: Mus musculus
L1210 [4] = test: Compound was tested for mean survival time of treated mice in days / mean survival time of control mice x 100 against L1210 lymphoid leukemia cells; assay type: functional, Mus musculus
Outline: (§1)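 CD2F1 mice in groups of six received 1 × 10⁵ L1210 lymphoid leukemia cells ip. Dosing was ip, once a day for 5 days, starting 24 h after tumor inoculation, under standard NCI protocol. %T/C = (mean survival time of treated mice in days / mean survival time of controls) × 100. Toxic deaths were excluded from the %T/C calculation.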

L1210 [5] = test: Antitumor activity against L1210 lymphoid leukemia in CD2F1 mice at a dose of […] measured as difference between estimated tumor burdens before second treatment; assay type: functional, Mus musculus
L1210 [6] = test: Antitumor activity against L1210 lymphoid leukemia in CD2F1 mice at a dose of 100 mg/injection and difference between estimated tumor burdens before second treatment; assay type: functional, Mus musculus
Outline: (§2)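 CD2F1 mice, in groups of six, received 1 × 10⁵ L1210 cells ip and were dosed ip once daily for 5 days from 24 h after inoculation. Net cell kill is the estimated change in tumor burden from before the first dose to just after the last. It is calculated as (T − C − Rx)/3.32Td, using the tumor doubling time observed in that test and survival after the last treatment.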

L1210 [7] = test: Antitumor activity against L1210 lymphoid leukemia in CD2F1 mice at a dose of 100 mg/injection measured as difference between estimated tumor burdens before first treatment; assay type: functional, Mus musculus; outline: as §2
L1210 [8] = test: Ability to inhibit growth of L1210 lymphocyte leukemia cell in culture; assay type: functional, cell-based; settings: Mus musculus
L1210 [9] = test: Antitumor activity against L1210 lymphoid leukemia in CD2F1 mice at a dose of 50 mg/injection measured as difference between estimated tumor burdens before first treatment; assay type: functional, Mus musculus; outline: as §2
L1210 [10] = test: Antitumor activity against L1210 lymphoid leukemia in CD2F1 mice at a dose of 50 mg/injection measured as difference between estimated tumor burdens before second treatment; assay type: functional, Mus musculus; outline: as §2
L1210 [11] = test: Antitumor activity against L1210 lymphoid leukemia in CD2F1 mice at 100 mg/injection and measured as mean weight change (days 5 minus 1) of treated mice minus mean weight change of control mice before first treatment was reported; assay type: functional, Mus musculus
Outline: (§3)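 CD2F1 mice, in groups of six, were inoculated ip with 1 × 10⁵ L1210 lymphoid leukemia cells. Dosing was ip once daily for 5 days, starting 24 h after inoculation. Toxicity was scored as the mean weight change of treated mice (day 5 minus day 1) minus the mean weight change of control mice.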

L1210 [12] = test: Antitumor activity against L1210 lymphoid leukemia in CD2F1 mice at 100 mg/injection and measured as mean weight change (days 5 minus 1) of treated mice minus mean weight change of control mice before second treatment was reported; assay type: functional, Mus musculus; outline: as §3
L1210 [13] = test: Antitumor activity against L1210 lymphoid leukemia in CD2F1 mice at a dose of 200 mg/injection measured as difference between estimated tumor burdens before first treatment; assay type: functional, Mus musculus; outline: as §2
L1210 [14] = test: Antitumor activity against L1210 lymphoid leukemia in CD2F1 mice at a dose of 25 mg/injection measured as difference between estimated tumor burdens before first treatment; assay type: functional, Mus musculus; outline: as §2
L1210 [15] = test: Antitumor activity against L1210 lymphoid leukemia in CD2F1 mice at a dose of 25 mg/injection measured as difference between estimated tumor burdens before second treatment; assay type: functional, Mus musculus; outline: as §2
L1210 [16] = test: Antitumor activity against L1210 lymphoid leukemia in CD2F1 mice at a dose of 300 mg/injection measured as difference between estimated tumor burdens before first treatment; assay type: functional, Mus musculus; outline: as §2
L1210 [17] = test: Antitumor activity against L1210 lymphoid leukemia in CD2F1 mice at […] and measured as mean weight change (days 5 minus 1) of treated mice minus mean weight change of control mice before second treatment was reported; assay type: functional, Mus musculus
L1210 [18] = test: Antitumor activity against L1210 lymphoid leukemia in CD2F1 mice at 200 mg/injection and measured as mean weight change (days 5 minus 1) of treated mice minus mean weight change of control mice before first treatment was reported; assay type: functional, Mus musculus; outline: as §3
L1210 [19] = test: Antitumor activity against L1210 lymphoid leukemia in CD2F1 mice at 200 mg/injection and measured as mean weight change (days 5 minus 1) of treated mice minus mean weight change of control mice before second treatment was reported; assay type: functional, Mus musculus; outline: as §3
L1210 [20] = test: Antitumor activity against L1210 lymphoid leukemia in CD2F1 mice at 25 mg/injection and measured as mean weight change (days 5 minus 1) of treated mice minus mean weight change of control mice before first treatment was reported; assay type: functional, Mus musculus; outline: as §3
L1210 [21] = test: Antitumor activity against L1210 lymphoid leukemia in CD2F1 mice at 25 mg/injection and measured as mean weight change (days 5 minus 1) of treated mice minus mean weight change of control mice before second treatment was reported; assay type: functional, Mus musculus; outline: as §3
L1210 [22] = test: Antitumor activity against L1210 lymphoid leukemia in CD2F1 mice at 300 mg/injection and mean weight change (days 5 minus 1) of treated mice minus mean weight change of control mice before first treatment was reported; assay type: functional, Mus musculus; outline: as §3
L1210 [23] = test: Antitumor activity against L1210 lymphoid leukemia in CD2F1 mice at 100 mg/injection and measured as mean survival time of treated mice in days/mean survival time of control mice x 100 before first treatment was reported; assay type: functional, Mus musculus; outline: as §1
L1210 [24] = test: Antitumor activity against L1210 lymphoid leukemia in CD2F1 mice at 100 mg/injection and measured as mean survival time of treated mice in days/mean survival time of control mice x 100 before second treatment was reported; assay type: functional, Mus musculus; outline: as §1
L1210 [25] = test: Antitumor activity against L1210 lymphoid leukemia in CD2F1 mice at […] and measured as mean survival time of treated mice in days/mean survival time of control mice x 100 before second treatment was reported; assay type: functional, Mus musculus
L1210 [26] = test: Antitumor activity against L1210 lymphoid leukemia in CD2F1 mice at 200 mg/injection and measured as mean survival time of treated mice in days/mean survival time of control mice x 100 before first treatment was reported; assay type: functional, Mus musculus; outline: as §1
L1210 [27] = test: Antitumor activity against L1210 lymphoid leukemia in CD2F1 mice at 200 mg/injection and measured as mean survival time of treated mice in days/mean survival time of control mice x 100 before second treatment was reported; assay type: functional, Mus musculus; outline: as §1
L1210 [28] = test: Antitumor activity against L1210 lymphoid leukemia in CD2F1 mice at 25 mg/injection and measured as mean survival time of treated mice in days/mean survival time of control mice x 100 before first treatment was reported; assay type: functional, Mus musculus; outline: as §1
L1210 [29] = test: Antitumor activity against L1210 lymphoid leukemia in CD2F1 mice at 50 mg/injection and measured as mean weight change (days 5 minus 1) of treated mice minus mean weight change of control mice before first treatment was reported; assay type: functional, Mus musculus; outline: as §3
L1210 [30] = test: Antitumor activity against L1210 lymphoid leukemia in CD2F1 mice at 50 mg/injection and measured as mean weight change (days 5 minus 1) of treated mice minus mean weight change of control mice before second treatment was reported; assay type: functional, Mus musculus; outline: as §3
L1210 [31] = test: Antitumor activity against L1210 lymphoid leukemia in CD2F1 mice at 25 mg/injection and measured as mean survival time of treated mice in days/mean survival time of control mice x 100 before second treatment was reported; assay type: functional, Mus musculus; outline: as §1
L1210 [32] = test: Antitumor activity against L1210 lymphoid leukemia in CD2F1 mice at 300 mg/injection and measured as mean survival time of treated mice in days/mean survival time of control mice x 100 before first treatment was reported; assay type: functional, Mus musculus; outline: as §1
L1210 [33] = test: Antitumor activity against L1210 lymphoid leukemia in CD2F1 mice at 50 mg/injection and measured as mean survival time of treated mice in days/mean survival time of control mice x 100 before first treatment was reported; assay type: functional, Mus musculus; outline: as §1
L1210 [34] = test: Antitumor activity against L1210 lymphoid leukemia in CD2F1 mice at 50 mg/injection and measured as mean survival time of treated mice in days/mean survival time of control mice x 100 before second treatment was reported; assay type: functional, Mus musculus; outline: as §1

SMILES: Nc1nc(=O)n([C@H]2C[C@H](O)[C@@H](CO)O2)cc1F
- ILS (L1210 [1]): >161%

SMILES: Nc1ccnc(O)c1F
- T/C (P388): <125%

SMILES: Nc1cc(O)nc(F)c1
- T/C (P388): <125%

SMILES: Nc1cc(O)ncc1F
- T/C (P388): <125%

SMILES: Nc1c(F)c(O)nc(F)c1F
- pIC50 (L1210 [2]): 4.33
- T/C (P388): <125%

SMILES: NNc1nc(F)c(F)c(N)c1F
- pIC50 (L1210 [2]): 4.33
- T/C (P388): <125%

SMILES: Nc1c(F)cnc(F)c1F
- pIC50 (L1210 [2]): 4.33
- T/C (P388): <125%

SMILES: Nc1ccn([C@@H]2O[C@H](CO)[C@@H](O)[C@H]2O)c(=O)c1
- pIC50 (L1210 [3]): 4.75

SMILES: CC(=O)Nc1ccn([C@@H]2O[C@H](COC(C)=O)[C@@H](OC(C)=O)[C@H]2OC(C)=O)c(=O)c1F
- pIC50 (L1210 [3]): 4.90

SMILES: Nc1ccn([C@H]2C[C@H](O)[C@@H](CO)O2)c(=O)c1F
- T/C (L1210 [4]): <125%

SMILES: Nc1c(F)cn([C@H]2C[C@H](O)[C@@H](CO)O2)c(=O)c1F
- T/C (L1210 [4]): <125%

SMILES: C[C@@]1(n2cc(F)c(N)c(F)c2=O)C[C@H](O)[C@@H](CO)O1
- T/C (L1210 [4]): <125%

SMILES: Nc1c(F)cnc(O)c1F
- pIC50 (L1210 [2]): 4.33
- T/C (P388): <125%

SMILES: Nc1c(F)cn(C2O[C@H](CO)[C@@H](O)[C@H]2O)c(=O)c1F (some centres not stated)
- T/C (L1210 [4]): <125%

SMILES: Nc1ccn(C2O[C@H](CO)[C@@H](O)[C@H]2O)c(=O)c1F (some centres not stated)
- Net log kill (L1210 [5]): -0.97
- Net log kill (L1210 [6]): 5.54
- Net log kill (L1210 [7]): 2.93
- pIC50 (L1210 [8]): 4.97
- Net log kill (L1210 [9]): 2.2
- Net log kill (L1210 [10]): 3.01
- BWD (L1210 [11]): -3
- BWD (L1210 [12]): -1.3
- Net log kill (L1210 [13]): 3.91
- Net log kill (L1210 [14]): 1.3
- Net log kill (L1210 [15]): 0.78
- Net log kill (L1210 [16]): 5.37
- BWD (L1210 [17]): -0.5
- BWD (L1210 [18]): -4.8
- BWD (L1210 [19]): -3.4
- BWD (L1210 [20]): -1
- BWD (L1210 [21]): -1
- BWD (L1210 [22]): -4.7
- T/C (L1210 [23]): 193%
- T/C (L1210 [24]): 216%
- T/C (L1210 [25]): 136%
- T/C (L1210 [26]): 208%
- T/C (L1210 [27]): 208%
- T/C (L1210 [28]): 169%
- BWD (L1210 [29]): -1.7
- BWD (L1210 [30]): -1.1
- T/C (L1210 [31]): 157%
- T/C (L1210 [32]): 230%
- T/C (L1210 [33]): 182%
- T/C (L1210 [34]): 185%

SMILES: Nc1ncn([C@@H]2O[C@H](CO)[C@@H](O)[C@H]2O)c(=O)n1 [AZACITIDINE]
- pIC50 (L1210 [3]): 6.39

SMILES: Nc1ccn([C@@H]2O[C@H](CO)[C@@H](O)[C@@H]2O)c(=O)n1 [CYTARABINE]
- ILS (L1210 [1]): >161%

SMILES: Nc1ncn([C@H]2C[C@H](O)[C@@H](CO)O2)c(=O)n1 [DECITABINE]
- pIC50 (L1210 [3]): 6.41

SMILES: Nc1ccn([C@H]2C[C@H](O)[C@@H](CO)O2)c(=O)n1 [DOXECITINE]
- ILS (L1210 [1]): >161%

Reference: ChEMBL document CHEMBL1123674, “Synthesis and antitumor activity of fluorine-substituted 4-amino-2(1H)-pyridinones and their nucleosides. 3-Deazacytosines” (J Med Chem, 1987)
